Measured values from ChEMBL document CHEMBL1130049, “Synthesis and oral efficacy of a 4-(butylethylamino)pyrrolo[2,3-d]pyrimidine: a centrally active corticotropin-releasing factor1 receptor antagonist” (J Med Chem, 1997).

Legend:
[1] = organism: Rattus norvegicus; experiment: Volume of distribution in steady state in rat; type: ADME, organism-based; conditions: in vivo
How it was run: (§1)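 Male Sprague-Dawley rats (300–350 g) had jugular cannulae placed under pentobarbital the day before dosing. Groups of n = 4 got 5 mg/kg iv bolus (DMSO/emulphor/saline 5:5:90) or 10 mg/kg po (DMSO/emulphor/water 5:5:90). Serial plasma was taken to 24 h (iv) or 8 h (po) and assayed by HPLC-UV at 300 nm. AUC was by linear trapezoid, CL = dose/AUC, Vdss = CL×MRT, and F from dose-normalised po/iv AUC.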

[2] = Plasma clearance in rat; type: ADME, organism-based; how it was run: as §1
[3] = Maximal plasma concentration in rat; type: ADME, organism-based; how it was run: as §1
[4] = target: T1, Corticotropin-releasing factor receptor 1 (Rattus norvegicus, UniProt P35353); experiment: Inhibition of binding of 70 pM [125I]-Try0-o-Corticotropin-releasing Factor (CFR) to Corticotropin releasing hormone receptor 1 in Rat brain membrane; type: cell membranes
T1 sequence (P35353 whole entry): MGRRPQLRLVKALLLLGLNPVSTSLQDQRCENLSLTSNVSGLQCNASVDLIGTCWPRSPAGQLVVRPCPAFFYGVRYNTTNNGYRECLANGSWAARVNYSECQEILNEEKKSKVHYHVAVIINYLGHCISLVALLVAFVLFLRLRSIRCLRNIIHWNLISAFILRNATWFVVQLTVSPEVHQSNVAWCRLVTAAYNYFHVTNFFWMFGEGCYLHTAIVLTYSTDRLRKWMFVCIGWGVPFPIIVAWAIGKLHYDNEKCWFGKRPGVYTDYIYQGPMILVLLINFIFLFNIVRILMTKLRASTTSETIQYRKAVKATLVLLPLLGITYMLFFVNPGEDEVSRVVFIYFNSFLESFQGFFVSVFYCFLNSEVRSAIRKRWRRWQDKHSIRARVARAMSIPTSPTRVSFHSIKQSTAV

[5] = target: Corticotropin-releasing factor receptor 2 (Rattus norvegicus, UniProt P47866); experiment: Inhibition of binding of [125I]-Tyr0-sauvagine to Corticotropin releasing hormone receptor 2 (CRF2)
[6] = organism: Rattus norvegicus; experiment: Half life in rat; type: ADME, organism-based; conditions: in vivo; how it was run: as §1
[7] = Oral bioavailability in rat; type: ADME, organism-based; conditions: in vivo, read-out: Bioavailabiility; how it was run: as §1

Corticotropin-releasing factor receptor 2, sequence (P47866 whole entry): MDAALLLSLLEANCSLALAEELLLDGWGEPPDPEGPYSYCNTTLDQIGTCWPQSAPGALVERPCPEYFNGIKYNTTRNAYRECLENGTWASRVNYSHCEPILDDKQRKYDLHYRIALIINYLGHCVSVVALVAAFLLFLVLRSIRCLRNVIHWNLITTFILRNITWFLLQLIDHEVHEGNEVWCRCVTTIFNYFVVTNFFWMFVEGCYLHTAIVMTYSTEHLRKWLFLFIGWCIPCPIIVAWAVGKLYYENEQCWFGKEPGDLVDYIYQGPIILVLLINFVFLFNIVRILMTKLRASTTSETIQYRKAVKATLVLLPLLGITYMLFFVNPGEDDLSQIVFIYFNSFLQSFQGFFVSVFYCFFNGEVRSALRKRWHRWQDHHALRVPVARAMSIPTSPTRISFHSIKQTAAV

- Vdss [1]: 6.7 L/kg
- clearance [2]: 82 mL/min/kg
- Cmax [3]: 367 ng/mL
- IC50 [4]: 5.5 nM
- Ki [5]: > 10000 nM
- T1/2 [6]: 1.5 h
- bioavailability [7]: 37%
SMILES: CCCCN(CC)c1nc(C)nc2c1c(C)cn2-c1c(C)cc(C)cc1C [CP-154526]
